pIC50: −log10 of the molar value. The source made the active and inactive calls. No cut-off for these calls is given here.
Experiments:
[1] = target: T1, Polyunsaturated fatty acid 5-lipoxygenase (Rattus norvegicus, UniProt P12527); test: Evaluated in vitro for its inhibitory activity against 5-lipoxygenase
T1 sequence (P12527 whole entry): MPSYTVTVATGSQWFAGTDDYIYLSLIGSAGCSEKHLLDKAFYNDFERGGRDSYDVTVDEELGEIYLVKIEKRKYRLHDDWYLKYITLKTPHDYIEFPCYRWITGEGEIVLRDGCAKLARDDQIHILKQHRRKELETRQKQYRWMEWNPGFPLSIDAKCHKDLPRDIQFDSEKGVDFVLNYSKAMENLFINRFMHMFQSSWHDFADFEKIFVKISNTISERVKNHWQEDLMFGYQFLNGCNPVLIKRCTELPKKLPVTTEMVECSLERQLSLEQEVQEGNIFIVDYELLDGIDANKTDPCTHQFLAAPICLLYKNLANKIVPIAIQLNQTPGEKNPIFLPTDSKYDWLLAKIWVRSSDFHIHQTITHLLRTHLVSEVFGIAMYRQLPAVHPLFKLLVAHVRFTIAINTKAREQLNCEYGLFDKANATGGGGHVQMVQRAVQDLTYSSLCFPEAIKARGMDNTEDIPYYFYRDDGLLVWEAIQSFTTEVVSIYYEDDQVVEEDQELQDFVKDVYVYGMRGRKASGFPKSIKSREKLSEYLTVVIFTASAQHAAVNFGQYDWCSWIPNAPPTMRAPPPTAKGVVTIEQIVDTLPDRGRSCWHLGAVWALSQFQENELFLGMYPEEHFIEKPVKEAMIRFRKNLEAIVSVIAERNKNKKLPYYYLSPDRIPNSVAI

Cyclooxygenase = target: T2, Cyclooxygenase (Rattus norvegicus, UniProt P35355+Q63921); test: Evaluated in vitro for its inhibitory activity against Prostaglandin G/H synthase; type: protein assay
T2 sequence (P35355 whole entry): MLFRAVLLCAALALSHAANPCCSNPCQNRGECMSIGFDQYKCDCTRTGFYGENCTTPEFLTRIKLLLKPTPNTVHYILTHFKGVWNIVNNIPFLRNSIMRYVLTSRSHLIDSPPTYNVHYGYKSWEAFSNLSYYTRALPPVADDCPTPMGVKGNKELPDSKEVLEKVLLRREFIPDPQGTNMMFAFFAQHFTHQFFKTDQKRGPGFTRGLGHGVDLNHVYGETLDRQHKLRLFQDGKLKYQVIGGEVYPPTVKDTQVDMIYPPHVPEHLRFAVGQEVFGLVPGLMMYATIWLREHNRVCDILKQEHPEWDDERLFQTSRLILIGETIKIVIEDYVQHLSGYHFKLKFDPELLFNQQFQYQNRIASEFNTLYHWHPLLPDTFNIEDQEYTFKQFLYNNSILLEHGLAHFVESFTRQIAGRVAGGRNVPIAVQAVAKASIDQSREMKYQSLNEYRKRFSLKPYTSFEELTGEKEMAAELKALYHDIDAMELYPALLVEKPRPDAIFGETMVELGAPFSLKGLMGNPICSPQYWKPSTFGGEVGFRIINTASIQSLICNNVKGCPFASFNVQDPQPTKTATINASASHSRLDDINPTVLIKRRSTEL
T2 sequence (Q63921 whole entry): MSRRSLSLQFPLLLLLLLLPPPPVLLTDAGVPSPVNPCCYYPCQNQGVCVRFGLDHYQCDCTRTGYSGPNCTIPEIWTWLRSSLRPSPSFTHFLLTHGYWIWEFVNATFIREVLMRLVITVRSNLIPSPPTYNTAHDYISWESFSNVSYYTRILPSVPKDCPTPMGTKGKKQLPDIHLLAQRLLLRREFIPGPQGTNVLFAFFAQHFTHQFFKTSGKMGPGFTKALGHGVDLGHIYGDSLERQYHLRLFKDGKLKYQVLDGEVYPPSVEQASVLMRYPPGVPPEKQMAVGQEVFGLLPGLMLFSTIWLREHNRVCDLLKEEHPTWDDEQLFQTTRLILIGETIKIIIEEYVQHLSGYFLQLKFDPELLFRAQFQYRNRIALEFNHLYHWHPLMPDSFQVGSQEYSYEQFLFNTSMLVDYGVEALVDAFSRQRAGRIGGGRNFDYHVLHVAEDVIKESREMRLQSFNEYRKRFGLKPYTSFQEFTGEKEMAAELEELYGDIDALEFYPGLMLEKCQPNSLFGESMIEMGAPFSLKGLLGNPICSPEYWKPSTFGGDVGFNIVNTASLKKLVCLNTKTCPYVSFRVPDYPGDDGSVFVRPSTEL

Rattus norvegicus [2] = test: Compound was evaluated for the antiinflammatory activity by measuring the dose (po) which inhibited Mycobacterium induced foot-pad edema in rats; N=Inactive, <30% inhibition at 10 mg/kg po; type: functional, organism-based; design: dose 10 mg/kg
Rattus norvegicus [3] = test: Evaluated for the antiinflammatory activity by measuring the percentage inhibition of edema in the carrageenan foot-pad edema test at the dose of 10 mg/kg; type: functional
Procedure, shortened: (§1)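 Male Wistar rats dosed orally (0.5% HPMC/0.2% Tween 80 or Labrafils, 10 mL/kg) 1 h before subplantar injection of 0.10 mL 1% carrageenan into right hind paw under light anesthesia. Paw volume by mercury plethysmography at challenge and 5 h later; percent inhibition ± SEM versus vehicle group. Doses 10.0 and 30.0 mg/kg po, 7-14 rats per dose.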

Rattus norvegicus [4] = test: Evaluated for the antiinflammatory activity by measuring the percentage inhibition of edema in the carrageenan foot-pad edema test at the dose of 30 mg/kg; type: functional; procedure, shortened: as §1
Rattus norvegicus [5] = species: Rattus norvegicus; test: Ratio of IC50 against 5-LO to that of CO enzyme.
Procedure, shortened: (§2)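 In ionophore-stimulated RBL-1 cells (2×10^6/mL, PBS with 1.0 mM Ca, 10 min compound preincubation at room temperature, 5 μM A23187 for 7 min at 37 °C), supernatant LTB₄ (5-LO) and PGF₂α (CO) were each quantified by RIA over 0.10–10.0 μM. IC50s came from linear regression, and the ratio is the 5-LO IC50 over the CO IC50.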

[6] = target: T1, Polyunsaturated fatty acid 5-lipoxygenase; test: Evaluated in vitro for its inhibitory activity against 5-lipoxygenase; N=Inactive, <50% inhibition at 10 uM concentration
Procedure, shortened: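 RBL-1 cells grown in MEM + 12% FBS, washed in PBS pH 7.4, resuspended at 2×10^6 cells/mL in PBS with 1.0 mM calcium. Preincubated 10 min at room temperature with compound in DMSO, then stimulated with A23187 (5 μM) 7 min at 37 °C; stopped on ice. Supernatant LTB4 by radioimmunoassay.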

[7] = target: T1, Polyunsaturated fatty acid 5-lipoxygenase; test: Inhibitory activity against 5-Lipoxygenase
Procedure, shortened: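 Rat basophilic leukemia RBL-1 cells were grown in suspension in MEM with 12% FBS, washed, and resuspended at 2×10^6 cells/mL in PBS pH 7.4 with 1.0 mM calcium. Compound in DMSO was preincubated 10 min at room temperature, then 5 μM A23187 was added for 7 min at 37 °C. LTB₄ in the supernatant was measured by RIA at 0.10–10.0 μM. IC50 was determined by linear regression.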

Rattus norvegicus [8] = species: Rattus norvegicus; test: Ratio of IC50 against 5-LO and COX; procedure, shortened: as §2
Rattus norvegicus [9] = test: Evaluated for the percent rats with ulcers at the dose of 200 mg/kg (number of animals used per group in the experiment are 10 ); type: functional
Procedure, shortened: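 Male outbred Wistar rats (100-250 g) fasted 24 h, given compound orally in 0.5% HPMC (2 mL/kg), then denied food and water 6 more h. Killed with CO2; stomachs opened along greater curvature and scored for ulcers. Percent of rats with ulcers per dose; up to 200 mg/kg po, 10 rats per dose.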

Rattus norvegicus [10] = test: Evaluated for the antiinflammatory activity by measuring the dose (po) which inhibited Mycobacterium induced foot-pad edema in rats; type: functional
[11] = target: Cyclooxygenase (Rattus norvegicus) (UniProt P35355+Q63921); test: Inhibitory activity against Prostaglandin G/H synthase at 10 uM; type: protein assay
Procedure, shortened: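 Cyclooxygenase read-out in RBL-1 cells (2×10^6 cells/mL in PBS with 1.0 mM calcium): 10 min room-temperature preincubation with compound in DMSO, A23187 (5 μM) stimulation 7 min at 37 °C, ice stop. Supernatant PGF2α by radioimmunoassay; percent inhibition at a 10 μM screening concentration.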

[12] = target: T3, Polyunsaturated fatty acid 5-lipoxygenase (Rattus norvegicus) (UniProt P12527); conditions: at 10 µM
T3 sequence (whole entry): T1 sequence (P12527 whole entry)

Rattus norvegicus [13] = test: Compound was evaluated for the antiinflammatory activity by measuring the percentage inhibition of edema in the carrageenan foot-pad edema test at the dose of 30 mg/kg; N=Inactive, <25% inhibition; type: functional, organism-based; design: dose 30 mg/kg; procedure, shortened: as §1

`CN(C)Cc1noc(-c2cc(C(C)(C)C)c(O)c(C(C)(C)C)c2)n1.Cl` was tested, and the pIC50 [1] was 5.17, the IC50 (Cyclooxygenase) was 450 nM and the ID40 (Rattus norvegicus [2]) was “inactive”. For the same molecule, the inhibition in vivo at 10 mg/kg (Rattus norvegicus [3]) was 34.6%, the inhibition in vivo at 30 mg/kg (Rattus norvegicus [4]) was 50.3% and the Ratio (Rattus norvegicus [5]) was 15.
`CC(=N)Nc1nc(-c2cc(C(C)(C)C)c(O)c(C(C)(C)C)c2)ns1.Cl` was tested, and the IC50 [6] was “Inactive”.
For `Cc1nc(-c2cc(C(C)(C)C)c(O)c(C(C)(C)C)c2)no1`, the IC50 (Cyclooxygenase) was 300 nM and the Ratio (Rattus norvegicus [5]) was 7.7.
For `Cc1ccc(S(=O)(=O)c2nc(-c3cc(C(C)(C)C)c(O)c(C(C)(C)C)c3)ns2)cc1`, the IC50 [6] was “Inactive”.
Molecule `CC(C)(C)c1cc(-c2nsc(NC#N)n2)cc(C(C)(C)C)c1O.C[N+](C)(C)CC[O-]` has a pIC50 [7] of 5.72, a Ratio (Rattus norvegicus [8]) of 173 and an IC50 (Cyclooxygenase) of 11 nM.
Work on `CSC(=N)Nc1nc(-c2cc(C(C)(C)C)c(O)c(C(C)(C)C)c2)ns1.Cl` yielded a pIC50 [1] of 5.92, an IC50 (Cyclooxygenase) of 170 nM and an Activity (Rattus norvegicus [9]) of 0%. The ID40 (Rattus norvegicus [10]) was 7.3 mg/kg, the inhibition in vivo at 10 mg/kg (Rattus norvegicus [3]) was 30.7% and the inhibition in vivo at 30 mg/kg (Rattus norvegicus [4]) was 41.4%. For the same molecule, the Ratio (Rattus norvegicus [5]) was 7.1.
`C/N=C(\N)Nc1nc(-c2cc(C(C)(C)C)c(O)c(C(C)(C)C)c2)ns1.Cl` was tested, and the pIC50 [1] was 6.43, the IC50 (Cyclooxygenase) was 4400 nM and the Activity (Rattus norvegicus [9]) was 0%. The ID40 (Rattus norvegicus [10]) was 6 mg/kg, the inhibition in vivo at 10 mg/kg (Rattus norvegicus [3]) was 18% and the inhibition in vivo at 30 mg/kg (Rattus norvegicus [4]) was 38.9%. It also gave a Ratio (Rattus norvegicus [5]) of 0.084.
In the case of `CN(C)c1noc(-c2cc(C(C)(C)C)c(O)c(C(C)(C)C)c2)n1`, the IC50 [6] was “Inactive” and the inhibition [11] was 88%.
With `CN(C)C(=N)Nc1nc(-c2cc(C(C)(C)C)c(O)c(C(C)(C)C)c2)ns1` the inhibition [12] was 72%.
In the case of `CC(C)(C)c1cc(-c2nc(NC=O)no2)cc(C(C)(C)C)c1O`, the IC50 [6] was “Inactive”, the ID40 (Rattus norvegicus [2]) was “inactive” and the inhibition in vivo at 10 mg/kg (Rattus norvegicus [3]) was 51.5%. It also gave an inhibition in vivo at 30 mg/kg (Rattus norvegicus [4]) of 54.3%.
`CC(C)(C)c1cc(-c2nsc(CN)n2)cc(C(C)(C)C)c1O.Cl` gave a pIC50 [1] of 5.59, an IC50 (Cyclooxygenase) of 87 nM and a Ratio (Rattus norvegicus [5]) of 30.
With `CC(=O)Nc1noc(-c2cc(C(C)(C)C)c(O)c(C(C)(C)C)c2)n1` the IC50 [6] was “Inactive” and the inhibition (Rattus norvegicus [13]) was “inactive”.
In the case of `Cc1noc(-c2cc(C(C)(C)C)c(O)c(C(C)(C)C)c2)n1`, the pIC50 [1] was 5.48, the IC50 (Cyclooxygenase) was 460 nM and the inhibition (Rattus norvegicus [13]) was “inactive”. For the same molecule, the Ratio (Rattus norvegicus [5]) was 7.2.
In the case of `CC(C)(C)c1cc(-c2noc(N=C(N)N)n2)cc(C(C)(C)C)c1O.CS(=O)(=O)O`, the pIC50 [1] was 5.77, the IC50 (Cyclooxygenase) was 670 nM and the Activity (Rattus norvegicus [9]) was 0%. For the same molecule, the ID40 (Rattus norvegicus [10]) was 3.1 mg/kg, the inhibition in vivo at 10 mg/kg (Rattus norvegicus [3]) was 51.2% and the inhibition in vivo at 30 mg/kg (Rattus norvegicus [4]) was 71%. It also gave a Ratio (Rattus norvegicus [5]) of 2.5.

— ChEMBL document CHEMBL1125307, “Novel 1,2,4-oxadiazoles and 1,2,4-thiadiazoles as dual 5-lipoxygenase and cyclooxygenase inhibitors” (J Med Chem, 1992)
